# Measurements taken from ChEMBL document CHEMBL4334445, “Caspase-Dependent Apoptosis in Prostate Cancer Cells and Zebrafish by Corchorusoside C from Streptocaulon juventas” (J Nat Prod, 2019).
# Activity calls are given as the source filed them. The calls are words filed in the database; no cut-off is given here.
# What was measured:
# HT-29 = experiment: Cytotoxicity against human HT-29 cells assessed as reduction in cell viability measured after 72 hrs by SRB assay; assay type: functional, cell-based; conditions: for IC50: HT-29, 72 h
# HeLa = experiment: Cytotoxicity against human HeLa cells assessed as reduction in cell viability measured after 72 hrs by SRB assay; assay type: functional, cell-based
# DU-145 [1] = experiment: Cytotoxicity against human DU145 cells assessed as reduction in cell viability measured after 72 hrs by SRB assay; assay type: functional, cell-based; conditions: for IC50: DU-145, 72 h
# PC-3 = experiment: Cytotoxicity against human PC3 cells assessed as reduction in cell viability measured after 72 hrs by SRB assay; assay type: functional, cell-based; conditions: for IC50: PC-3, 72 h
# MDA-MB-231 = experiment: Cytotoxicity against human MDA-MB-231 cells assessed as reduction in cell viability measured after 72 hrs by SRB assay; assay type: functional, cell-based; conditions: MDA-MB-231, 72 h
# DU-145 [2] = experiment: Induction of apoptosis in human DU145 cells assessed as decrease in number of cells at 0.003 to 0.3 uM measured upto 72 hrs by microscopic analysis; assay type: functional, cell-based
# [3] = Toxicity in 24 hrs post fertilized zebrafish embryo assessed as effect on brain development at 50 uM measured after 24 hrs by microscopic analysis; set-up: species or system Danio rerio; conditions: in vivo
# Summary of the method: (§1)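 Embryos raised at 28 °C to 24 hpf, then exposed to 50 μM in 1% DMSO in water (vehicle control) for 24 h; larvae examined and photographed by light microscopy for developmental morphology.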
# [4] = Toxicity in 24 hrs post fertilized zebrafish embryo assessed as effect on vasculature at 50 uM measured after 24 hrs by microscopic analysis; set-up: species or system Danio rerio; conditions: in vivo; summary of the method: as §1
# [5] = Toxicity in 24 hrs post fertilized zebrafish embryo assessed as effect on heart development at 50 uM measured after 24 hrs by microscopic analysis; set-up: species or system Danio rerio; conditions: in vivo; summary of the method: as §1
# [6] = Toxicity in 24 hrs post fertilized zebrafish embryo assessed as effect on gut development at 50 uM measured after 24 hrs by microscopic analysis; set-up: species or system Danio rerio; conditions: in vivo; summary of the method: as §1
# [7] = Toxicity in 24 hrs post fertilized zebrafish embryo assessed as effect on trunk development at 50 uM measured after 24 hrs by microscopic analysis; set-up: species or system Danio rerio; conditions: in vivo; summary of the method: as §1
# [8] = Toxicity in 24 hrs post fertilized zebrafish embryo assessed as effect on tail development at 50 uM measured after 24 hrs by microscopic analysis; set-up: species or system Danio rerio; conditions: in vivo; summary of the method: as §1
# MCF7 = experiment: Cytotoxicity against human MCF7 cells assessed as reduction in cell viability measured after 72 hrs by SRB assay; assay type: functional, cell-based; conditions: for IC50: MCF7, 72 h
# [9] = Cytotoxicity against human CCD-112CoN cells assessed as reduction in cell viability measured after 72 hrs by SRB assay; assay type: cell-based
# [10] = Selectivity index, ratio of IC50 for human CCD-112CoN cells to IC50 for human HT-29 cells
# DU-145 [11] = experiment: Cytotoxicity against human DU145 cells assessed as reduction in cell viability measured after 24 hrs by SRB assay; assay type: functional, cell-based; conditions: DU-145, 24 h
# Summary of the method: (§2)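 DU-145 cells seeded at 5×10^4 cells/mL, compound 30–3×10^-4 μM for 24 or 48 h at 37 °C, 5% CO2; TCA fixation, 0.4% SRB staining, Tris-base solubilisation, absorbance 515 nm; timed IC50 by non-linear regression.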
# DU-145 [12] = experiment: Cytotoxicity against human DU145 cells assessed as reduction in cell viability measured after 48 hrs by SRB assay; assay type: functional, cell-based; conditions: DU-145, 48 h; summary of the method: as §2
# DU-145 [13] = experiment: Cell cycle arrest in human DU145 cells assessed as decrease in G1 phase population at 0.005 to 5 uM after 24 hrs by RNase/propidium iodide staining based FACScalibur flow cytometry analysis; assay type: functional
# Summary of the method: (§3)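 DU-145 cells in 6-cm plates treated 0.005–5 μM for 24 h; trypsinised, fixed in 70% ethanol, RNase incubation 1 h at 37 °C, propidium iodide stained; flow cytometry, excitation 488 nm, emission 617 nm; percentage of cells per phase vs control; two independent experiments.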
# DU-145 [14] = experiment: Induction of apoptosis in human DU145 cells assessed as cell shrinkage at 0.003 to 0.3 uM measured upto 72 hrs by microscopic analysis; assay type: functional, cell-based
# DU-145 [15] = experiment: Induction of apoptosis in human DU145 cells assessed as increase in apoptotic cells at 0.003 to 0.3 uM measured upto 72 hrs by microscopic analysis; assay type: functional, cell-based
# DU-145 [16] = experiment: Induction of morphological changes in human DU145 cells assessed as apoptotic cell death at 0.003 to 0.3 uM measured upto 72 hrs by microscopic analysis; assay type: functional, cell-based
# DU-145 [17] = experiment: Induction of apoptosis in human DU145 cells assessed as cell detachment from monolayer surface at 0.003 to 0.3 uM measured upto 72 hrs by microscopic analysis; assay type: functional, cell-based
# DU-145 [18] = experiment: Cell cycle arrest in human DU145 cells assessed as increase in sub-G1 phase population at 0.005 to 5 uM after 24 hrs by RNase/propidium iodide staining based FACScalibur flow cytometry analysis; assay type: functional; summary of the method: as §3
# DU-145 [19] = experiment: Induction of mitochondrial membrane potential loss in human DU145 cells after 2 hrs by JC1 staining based fluorescence assay; assay type: functional, cell-based; conditions: DU-145, 2 h
# DU-145 [20] = experiment: Decrease in NF-KappaB p50 subunit expression in human DU145 cells at 0.05 to 50 uM measured after 12 hrs by Western blot analysis; assay type: functional, cell-based
# Summary of the method: (§4)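 DU-145 cells in DMEM treated 0.05–50 μM for 12 h, DMSO/water vehicle control; lysates quantified by BCA, 20 μg protein on 10% Bis-Tris SDS-PAGE, transferred to PVDF, blocked with 3% BSA, primary antibody overnight, secondary 1 h, chemiluminescent detection, band densitometry; three independent assays, one-way ANOVA with Dunnett's test.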
# DU-145 [21] = experiment: Decrease in NF-KappaB p65 subunit expression in human DU145 cells at 0.05 to 50 uM measured after 12 hrs by Western blot analysis; assay type: functional, cell-based; summary of the method: as §4
# DU-145 [22] = experiment: Decrease in IKK alpha expression in human DU145 cells measured after 12 hrs by Western blot analysis; assay type: functional, cell-based; summary of the method: as §4
# DU-145 [23] = experiment: Decrease in IKKbeta expression in human DU145 cells measured after 12 hrs by Western blot analysis; assay type: functional, cell-based; summary of the method: as §4
# DU-145 [24] = experiment: Decrease in ICAM1 expression in human DU145 cells after 12 hrs by Western blot analysis; assay type: functional, cell-based; summary of the method: as §4
# DU-145 [25] = experiment: Induction of ROS generation in human DU145 cells at 0.5 to 50 uM measured after 5 hrs by DCFHDA probe based fluorescence assay; assay type: functional, cell-based
# Summary of the method: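 DU-145 cells seeded at 5×10^4/mL, treated 0.5–50 μM, incubated at 37 °C for 5 h; DCFH-DA 10 μM added; fluorescence at excitation 485 / emission 530 nm vs DMSO control; triplicate, two independent experiments, one-way ANOVA with Dunnett's test.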
# DU-145 [26] = experiment: Induction of apoptosis in human DU145 cells assessed as reduction in Bcl2 protein expression at 5 to 50 uM measured after 12 hrs by Western blot analysis; assay type: functional, cell-based; summary of the method: as §4
# DU-145 [27] = experiment: Induction of apoptosis in human DU145 cells assessed as increase in PARP1 protein expression at 5 to 50 uM measured after 12 hrs by Western blot analysis; assay type: functional, cell-based; summary of the method: as §4
# DU-145 [28] = experiment: Induction of apoptosis in human DU145 cells assessed assessed as caspase 3/7 activity after 5 hrs by caspase-Glo 3/7 reagent based luminescence assay; assay type: functional, cell-based
# Summary of the method: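 DU-145 cells at 1×10^4 per well treated 0.08–8 μM for 5 h, DMSO/water vehicle; Caspase-Glo 3/7 reagent added, 2 h incubation, luminescence read; three independent assays, one-way ANOVA with Dunnett's test.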
# DU-145 [29] = experiment: Induction of apoptosis in human DU145 cells assessed assessed as increase in caspase 3 expression at 0.05 to 50 uM after 12 hrs by Western blot analysis; assay type: functional, cell-based; summary of the method: as §4
# DU-145 [30] = experiment: Induction of apoptosis in human DU145 cells assessed assessed as increase in caspase 7 expression at 0.05 to 50 uM after 12 hrs by Western blot analysis; assay type: functional, cell-based; summary of the method: as §4
# [31] = target: Sodium/potassium-transporting ATPase (Homo sapiens) (UniProt P05023+P14415+P05026+P50993+P54709+P13637+Q13733+P54710); experiment: Inhibition of Na+/K+ ATPase pump in human DU145 cells assessed as increase in intracellular calcium level at 50 uM measured after 5 hrs by Fura-2/AM dye based fluorescence assay; assay type: cell-based
# Summary of the method: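 DU-145 cells at 1×10^4 per well treated 5 h (0–50 μM), DMSO/water negative control; medium removed, loaded with 5 μM fura-2 AM then 2.5 mM probenecid; intracellular Ca2+ from emission 510 nm ratio at 340/380 nm excitation; two independent experiments.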
# Danio rerio [32] = species: Danio rerio; experiment: Downregulation of NF-kappaB p65 expression in zebrafish at 0.6 to 15 uM by Western blot analysis; assay type: functional, organism-based
# Summary of the method: (§5)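 Zebrafish larvae at 72 hpf exposed for 3 h to a range of concentrations, frozen on dry ice and homogenised; BCA protein assay, 20 μg on 10% Bis-Tris SDS-PAGE, PVDF transfer, 3% BSA block, primary antibody overnight, secondary 1 h, chemiluminescent detection, densitometry.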
# Danio rerio [33] = species: Danio rerio; experiment: Downregulation of IKKalpha expression in zebrafish at 0.6 to 15 uM by Western blot analysis; assay type: functional, organism-based; summary of the method: as §5
# Danio rerio [34] = species: Danio rerio; experiment: Effect on NF-KappaB p50 expression in zebrafish at 0.6 to 15 uM by Western blot analysis; assay type: functional, organism-based; summary of the method: as §5
# Danio rerio [35] = species: Danio rerio; experiment: Effect on IKKbeta expression in zebrafish at 0.6 to 15 uM by Western blot analysis; assay type: functional, organism-based; summary of the method: as §5
# Danio rerio [36] = species: Danio rerio; experiment: Increase in caspase 3 level in zebrafish at 0.6 to 15 uM by Western blot analysis; assay type: functional, organism-based; summary of the method: as §5
# Danio rerio [37] = species: Danio rerio; experiment: Effect on caspase 7 level in zebrafish at 0.6 to 15 uM by Western blot analysis; assay type: functional, organism-based; summary of the method: as §5
# [38] = Toxicity in zebrafish assessed as effect on intracellular calcium level at 50 uM measured after 5 hrs by Fura-2/AM dye based fluorescence assay; assay type: cell-based, Danio rerio; conditions: in vivo
compound,measurement,setting,value
CC(=O)O[C@H]1C(=O)[C@@]2(C)[C@H]([C@H](OC(=O)c3ccccc3)[C@]3(O)C[C@H](OC(=O)[C@H](O)[C@@H](NC(=O)c4ccccc4)c4ccccc4)C(C)=C1C3(C)C)[C@]1(OC(C)=O)CO[C@@H]1C[C@@H]2O [PACLITAXEL],IC50,HT-29,2 nM
same,IC50,HeLa,5 nM
same,IC50,DU-145 [1],4 nM
same,IC50,PC-3,170 nM
same,IC50,MDA-MB-231,100 nM
C[C@H]1O[C@@H](O[C@H]2CC[C@]3(C)[C@H]4CC[C@]5(C)[C@@H](C6=CC(=O)OC6)CC[C@]5(O)[C@@H]4CC[C@]3(O)C2)C[C@H](O)[C@@H]1O[C@@H]1O[C@H](CO)[C@@H](O)[C@H](O)[C@H]1O,Activity,DU-145 [2],Active
same,Activity,[3],Non-Toxic
same,Activity,[4],Non-Toxic
same,Activity,[5],Non-Toxic
same,Activity,[6],Non-Toxic
same,Activity,[7],Non-Toxic
same,Activity,[8],Non-Toxic
same,Activity,HT-29,Dose-dependent effect
same,IC50,HT-29,120 nM
same,Activity,HeLa,Dose-dependent effect
same,IC50,HeLa,190 nM
same,Activity,DU-145 [1],Dose-dependent effect
same,IC50,DU-145 [1],80 nM
same,Activity,PC-3,Dose-dependent effect
same,IC50,PC-3,200 nM
same,Activity,MCF7,Dose-dependent effect
same,IC50,MCF7,100 nM
same,IC50,MDA-MB-231,200 nM
same,IC50,[9],2700 nM
same,Ratio IC50,[10],22.5
same,IC50,DU-145 [11],11200 nM
same,IC50,DU-145 [12],1200 nM
same,Activity,DU-145 [13],Active
same,Activity,DU-145 [14],Active
same,Activity,DU-145 [15],Active
same,Activity,DU-145 [16],Active
same,Activity,DU-145 [17],Active
same,Activity,DU-145 [18],Active
same,IC50,DU-145 [19],300 nM
same,inhibition,DU-145 [20],Active
same,inhibition,DU-145 [21],Active
same,inhibition,DU-145 [22],Dose-dependent effect
same,inhibition,DU-145 [23],Dose-dependent effect
same,Activity,DU-145 [24],Dose-dependent effect
same,Activity,DU-145 [25],Active
same,Activity,DU-145 [26],Active
same,Activity,DU-145 [27],Active
same,Activity,DU-145 [28],Dose-dependent effect
same,Activity,DU-145 [29],Active
same,Activity,DU-145 [30],Active
same,inhibition,[31],Active
same,Activity,Danio rerio [32],Active
same,Activity,Danio rerio [33],Active
same,Activity,Danio rerio [34],inactive
same,Activity,Danio rerio [35],inactive
same,Activity,Danio rerio [36],Active
same,Activity,Danio rerio [37],inactive
same,Activity,[38],Non-Toxic
Cc1c2ccncc2c(C)c2c1[nH]c1ccccc12 [ELLIPTECINE],IC50,MCF7,800 nM
